For 20 molecules, selectivity ratio, CC50 and EC50 results are on record in ChEMBL document CHEMBL2417418, “Synthesis and evaluation of novel 3-(3,5-dimethylbenzyl)uracil analogs as potential anti-HIV-1 agents” (Bioorg Med Chem, 2013).

pEC50: −log10 of the molar value. Bounds are passed on as bounds.

A short description of data set [1]: Selectivity index, ratio of CC50 for human MT4 cells to EC50 for HIV1 3B. The conditions noted are these: read-out: Ratio CC50/EC50. The class given is toxicity, cell-based. In short, it runs like this: (§1)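 SI computed as CC50/EC50. Both values come from parallel MTT readings after 4 days at 37 °C. CC50 is from mock-infected MT-4 cells; EC50 is from MT-4 cells infected with HIV-1 IIIB at MOI 0.1, as 50% protection from cytopathogenicity.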

A short description of data set [2]: Cytotoxicity against human MT4 cells after 4 days by MTT assay. In kind it is cell-based. In short, it runs like this:
(§2)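 Mock-infected MT-4 cells (1 ×10^5 cells/mL, RPMI 1640 + 10% heat-inactivated FBS) cultured with various compound concentrations in parallel with the antiviral assay, 4 days at 37 °C, 5% CO2. Viability read by MTT. CC50 is the concentration cutting uninfected-cell viability by 50%.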

For data set [3], the system named is Human immunodeficiency virus 1. The experiment in a line: Antiviral activity against HIV1 3B infected in human MT4 cells assessed as protection against viral-induced cytopathogenicity after 4 days by MTT assay. In kind it is functional, organism-based. To be noted: Human immunodeficiency virus 1, 3B, MT4, 96 h.
A short description of data set [4]: Cytotoxicity against human MT4 cells. The class given is cell-based. In short, it runs like this:
as §2

Data set [5] can be described thus: Selectivity index, ratio of CC50 for human MT4 cells to EC50 for HIV1. In kind it is toxicity, cell-based. The conditions noted are these: read-out: Ratio CC50/EC50. The gist of the method: as §1
Data set [6] has as its system Human immunodeficiency virus 1. The experiment in a line: Antiviral activity against HIV1 infected in human MT4 cells. The class given is functional, organism-based. The conditions noted are these: Human immunodeficiency virus 1, MT4.

Regarding `Cc1cc(C)cc(Cn2c(=O)cc(N=[N+]=[N-])n(Cc3ccncc3)c2=O)c1`, in data set [1], the selectivity ratio worked out at 1160. This molecule gave a CC50 at 96 h in data set [2] of 59 µM. The negative logarithm of the EC50 (pEC50) in data set [3] is 7.30.

For the molecule `Cc1cc(C)cc(Cn2c(=O)cc(N)n(Cc3ccncc3)c2=O)c1`, in data set [1], the selectivity ratio is above 2860. Besides, the CC50 at 96 h in data set [2] was above 100 µM. For the same molecule, the negative-log EC50 (pEC50) in data set [3] is 7.52.

In turn, `Cc1cc(C)cc(Cn2c(=O)cc(N3CCNCC3)n(Cc3ccccc3)c2=O)c1` yielded a CC50 at 96 h in data set [2] of 16 µM. In data set [3], the pEC50 is below 4.80.

For the molecule `Cc1cc(C)cc(Cn2c(=O)cc(N=[N+]=[N-])n(Cc3ccccn3)c2=O)c1`, the selectivity ratio in data set [1] is above 457. In data set [2], this molecule came in with a 50% cytotoxic concentration (CC50) at 96 h above 100 µM. Moreover, in data set [3], the negative logarithm of the EC50 (pEC50) is 6.66.

`Cc1cc(C)cc(Cn2c(=O)cc(N3CCOCC3)n(Cc3ccccc3)c2=O)c1`: in data set [2], the CC50 at 96 h is above 100 µM. Besides, the pEC50 in data set [3] was below 4.00.

Consider `Cc1cc(C)cc(Cn2c(=O)cc(N3CCCCC3)n(Cc3ccccc3)c2=O)c1`, for which the CC50 at 96 h in data set [2] stood at 47 µM. Moreover, the pEC50 in data set [3] is below 4.33.

As for `Cc1cc(C)cc(Cn2c(=O)cc(NC3CCCCC3)n(Cc3ccccc3)c2=O)c1`, the CC50 at 96 h in data set [2] was determined as 74 µM. Also, the pEC50 in data set [3] is below 4.13.

Turning to `Cc1cc(C)cc(Cn2c(=O)cc(N(C)C)n(Cc3ccccc3)c2=O)c1`, the half-maximal cytotoxic concentration (CC50) at 96 h in data set [2] was determined as 48 µM. Also, in data set [3], the pEC50 is below 4.32.

For `Cc1cc(C)cc(Cn2c(=O)cc(N)n(Cc3ccccn3)c2=O)c1`, the selectivity ratio in data set [1] was above 443. Also, in data set [2], the CC50 at 96 h was above 100 µM. Besides, in data set [3], the pEC50 is 6.64.

In data set [4], `Cc1cc(C)cc(Cn2c(=O)cc(N)n(Cc3ccccc3)c2=O)c1` had a CC50 of 45.6 µM. For the same molecule, the selectivity ratio in data set [5] came out at 661. Besides, in data set [6], the pEC50 is 7.16.

With `Cc1cn([C@H]2C[C@H](N=[N+]=[N-])[C@@H](CO)O2)c(=O)[nH]c1=O` [ZIDOVUDINE], the selectivity ratio in data set [1] is above 2770. The molecule also registered a CC50 at 96 h in data set [2] above 100 µM. The negative-log EC50 (pEC50) in data set [3] was 7.40.

As to `Cc1cc(C)cc(Cn2c(=O)cc(N=[N+]=[N-])n(Cc3ccccc3)c2=O)c1`, the midpoint of cytotoxicity in data set [4], the CC50, lay at 45.9 µM. Also, the selectivity ratio in data set [5] amounted to 685. The molecule further showed a negative logarithm of the EC50 (pEC50) in data set [6] of 7.17.

Regarding `Cc1cc(C)cc(Cn2c(=O)cc(N3CCCC3)n(Cc3ccccc3)c2=O)c1`, the CC50 at 96 h in data set [2] worked out at 31 µM. Besides, in data set [3], the pEC50 is below 4.51.

For the molecule `CNc1cc(=O)n(Cc2cc(C)cc(C)c2)c(=O)n1Cc1ccccc1`, in data set [1], the selectivity ratio worked out at 9. Further, the CC50 at 96 h in data set [2] was 65 µM. The pEC50 in data set [3] is 5.15.

For `Cc1cc(C)cc(Cn2c(=O)cc(NC3CC3)n(Cc3ccccc3)c2=O)c1`, in data set [2], the CC50 at 96 h is above 100 µM. Besides, the pEC50 in data set [3] is below 4.00.

In the case of `Cc1cc(C)cc(Cn2c(=O)cc(N=[N+]=[N-])n(CC#N)c2=O)c1`, the CC50 at 96 h in data set [2] is 60 µM. In addition, the negative logarithm of the EC50 (pEC50) in data set [3] was 5.46.

On to `CC(=O)Nc1cc(=O)n(Cc2cc(C)cc(C)c2)c(=O)n1Cc1ccccc1`, for which the CC50 at 96 h in data set [2] was above 100 µM. For the same molecule, the negative-log EC50 (pEC50) in data set [3] is below 4.00.

In data set [2], `Cc1cc(C)cc(Cn2c(=O)cc(NCc3ccccc3)n(Cc3ccccc3)c2=O)c1` yielded a CC50 at 96 h above 100 µM. In data set [3], the negative logarithm of the EC50 (pEC50) is below 4.00.

`Cc1cc(C)cc(Cn2c(=O)cc(N)n(CC#N)c2=O)c1` registered a CC50 at 96 h in data set [2] above 100 µM. Further, the negative-log EC50 (pEC50) in data set [3] was below 4.00.

For the molecule `Cc1ccnc2c1NC(=O)c1cccnc1N2C1CC1` [NEVIRAPINE], the selectivity ratio in data set [5] was above 1640.
